Compound activity (PubChem BioAssay)
TAAR1 antag = human TAAR1 antagonism | CHO RD-HGA16 TAAR1, Fluo-8 calcium fluorescence, antagonist | inhibition, % at 3 µM | 360,000 compounds, 1.5% hits | AID 624466;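 active = inhibition above a per-plate cutoff, the mean inhibition of test compounds on that plate plus 3 SD, cut at about 49% in these data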;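 also: 0% = DMSO plus EC80 beta-PEA response and 100% = DMSO alone without agonist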
Target sequence (Q96RJ0 whole entry, looked up): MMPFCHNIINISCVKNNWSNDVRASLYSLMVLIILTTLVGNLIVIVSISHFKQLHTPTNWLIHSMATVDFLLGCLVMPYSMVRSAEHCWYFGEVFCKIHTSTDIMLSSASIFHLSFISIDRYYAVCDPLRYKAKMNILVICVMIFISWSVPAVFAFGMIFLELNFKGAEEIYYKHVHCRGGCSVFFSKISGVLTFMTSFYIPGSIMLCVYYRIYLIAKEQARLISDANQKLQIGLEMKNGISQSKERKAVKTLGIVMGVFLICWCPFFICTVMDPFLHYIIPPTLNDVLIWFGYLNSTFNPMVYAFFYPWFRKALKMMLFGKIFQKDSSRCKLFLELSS
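Material: CHO RD-HGA16 cells bearing hTAAR1; compound dosing: one-point dosing, 3 µM nominal final; schedule: dye loading 75 min at 37 °C, then 30 min room temperature; measured by: calcium fluorescence with Fluo-8; control set: vehicle and agonist controls; replication: n of 1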
GPR7 antagonist = antagonists of human GPR7 (neuropeptides B/W receptor 1). inhibition, % at 4.4 µM. P48145. GPR7-expressing cells, fluorescence antagonist assay. 290,000 compounds, 1.1% hits. AID 1861; in the data active = inhibition above about 16%, passing the limit was not always enough;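 also: cells stimulated with the agonist NPW; 0% = agonist with vehicle and 100% = vehicle without agonist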
Target sequence (P48145 whole entry, looked up): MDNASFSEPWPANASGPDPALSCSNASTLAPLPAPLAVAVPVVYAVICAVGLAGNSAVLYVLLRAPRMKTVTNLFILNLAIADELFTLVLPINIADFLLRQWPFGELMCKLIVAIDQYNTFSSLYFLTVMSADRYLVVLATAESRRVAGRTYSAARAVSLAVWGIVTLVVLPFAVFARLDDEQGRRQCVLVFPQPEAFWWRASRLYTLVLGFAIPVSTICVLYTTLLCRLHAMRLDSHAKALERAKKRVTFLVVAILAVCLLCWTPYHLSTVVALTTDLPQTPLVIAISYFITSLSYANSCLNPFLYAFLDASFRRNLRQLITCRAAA
OX1R antag-1 = human HCRTR1 antagonism. O43613. CHO/OX1R cells, Fluo-8 calcium fluorescence, orexin A. inhibition, % at 5 µM. 330,000 compounds, 0.43% hits;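 active = inhibition above its plate's threshold, mean inhibition of all tested compounds on the plate plus 3 SD, cut at about 37% in these data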;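 also: 0% = orexin A challenge wells and 100% = SB-334867-A antagonist wells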
CHO parental Ca = counter-screen for OX1R antagonists: effect in parental CHO cells; inhibition, % at 5.6 µM; AID 463079; 330,000 compounds, 0.63% hits; parental CHO-K1, ATP-induced calcium, Fluo-8 fluorescence;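 active = inhibition above that plate's mean sample inhibition plus 3 SD, cut at about 26% in these data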;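 also: 0% = ATP-challenged DMSO wells and 100% = DMSO wells without ATP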
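Measured by: calcium-sensitive Fluo-8 fluorescence / Test system: CHO parental line / Controls: ATP-challenged DMSO wells low, unchallenged DMSO wells high / Measure: % inhibition / Compound: single nominal dose of 5.6 µM per compound / Replicates: single well per compound, no replicates / Reagent: ATP as calcium-mobilizing challenge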
TAAR1 agonist = agonists of human TAAR1 | Q96RJ0 | CHO RD-HGA16 TAAR1, Fluo-8 calcium fluorescence; vehicle wells 0%, saturating PEA agonist 100% | activation, % at 3 µM | 360,000 compounds, 0.99% hits;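 active = activation above the mean activation of all test compounds in the run plus 3 SD, cut at about 38% in these data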
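Signal – calcium-sensitive Fluo-8 signal, excitation 470-495, emission 515-575 nm · System – RD-HGA16 (CHO) cells co-expressing Gα16 and hTAAR1 · Incubation – 17-24 h seeding, 75 min 37 °C dye, 30 min RT · Compound dosing – 3 µM single concentration · Repeats – no replicates (n 1)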
OX1R antag-2 = blocks the human orexin 1 receptor; inhibition, % at 6.6 µM; AID 485270; O43613; OX1R-expressing cells, FRET antagonist read-out; 330,000 compounds, 1.8% hits; in the data active = inhibition mostly above about 38%, no sharp cut-off; inactive = mostly below about 40%;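 also: 0% = agonist challenge alone and 100% = reference antagonist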
GPR7 antag cf = human GPR7 antagonism, confirmation assay; shares compounds with GPR7 antagonist; GPR7-expressing cells, calcium fluorescence antagonist mode; inhibition, % at 4.4 µM; 2,400 compounds, 52% hits; in the data active = inhibition above about 24%;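 also: stimulated with the GPR7 agonist NPW; 0% = agonist plus vehicle and 100% = vehicle alone without agonist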
MCHR1 antag = counter-screen for GPR7 antagonists: antagonists of human MCHR1; shares compounds with GPR7 antagonist; MCHR1-expressing cells, fluorescence antagonist assay; inhibition, % at 4.4 µM; 2,400 compounds, 62% hits; AID 2148; in the data active = inhibition above about 22%;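 also: 0% = vehicle with agonist and 100% = vehicle without agonist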
Active calls of the source: *; · = no result given. Most compounds without a hit are left out; they make up all but 4.6% or so of the library.

SMILES	TAAR1 antag	GPR7 antagonist	OX1R antag-1	CHO parental Ca	TAAR1 agonist	OX1R antag-2	GPR7 antag cf	MCHR1 antag
O=C(N/N=C/c1cccc(OC(=O)c2ccco2)c1)c1ccc(F)cc1	18.3	21.6*	-20.9	-10.8	-1.5	10.4	16.3	23.4*
CCC(Oc1ccccc1)C(=O)Nc1ccc(S(=O)(=O)NCC2CCCO2)cc1 (centres undefined)	-0.5	22.5*	8.0	7.1	36.3	7.6	-12.7	34.5*
O=C(c1ccc(S(=O)(=O)Nc2ccccc2)cc1)N1CCCCCCC1	25.7	25.0*	-27.5	-15.8	32.7	19.4	19.4	16.7
COC(=O)[C@]12C[C@H](CC(=O)NCCCN3CCCC3=O)C(=O)N(Cc3ccccc3)C1=C[C@H](C1CCCC1)O[C@@H]2C	0.9	·	·	·	-0.1	·	·	·
CCC(/C=C1\Oc2ccc(OC)cc2N1C)=C\c1sc2ccccc2[n+]1CCCS(=O)(=O)[O-]	-4.3	·	·	·	4.3	·	·	·
O=C(c1cnccn1)N(Cc1cccs1)C1(C(=O)NC2CCCCC2)CCCCC1	-24.4	41.4*	-23.4	-19.6	0.1	37.8	30.3*	30.0*
O=C(CN1C(=O)c2ccccc2C1=O)N1CCN(S(=O)(=O)c2ccccc2)CC1	-8.7	-9.6	-1.1	-12.5	2.6	10.1	·	·
CC(CC(=O)N1CCN(c2cccc(Cl)c2)CC1)S(=O)(=O)c1ccc2c(c1)NC(=O)CO2 (centres undefined)	78.7*	27.8*	57.4*	78.1*	16.7	60.2*	36.9*	77.2*
O=C1C(NS(=O)(=O)c2cccs2)=C(N2CCN(c3cccc(C(F)(F)F)c3)CC2)C(=O)c2ccccc21	11.7	0.3	-35.3	-2.1	4.1	45.9	·	·
C#CCN(Cc1ccco1)C(=O)c1nnc2c3ccccc3n(S(=O)(=O)c3ccc(C)cc3)c2n1	-1.5	·	·	·	-0.4	·	·	·
COc1cccc(CC2(CO)CCCN(Cc3c(C)cc(C)cc3-n3cccn3)C2)c1 (centres undefined)	5.7	·	-33.8	-12.5	1.1	8.2	·	9.4
CC(C)(C)NC(=O)C1(C)CCC(=O)N1CC(F)(F)F (centres undefined)	-26.1	·	·	·	1.4	·	·	·
O=S(=O)(NCc1ccccc1)c1cccc2nsnc12	2.9	-0.3	-13.9	-26.4	0.1	42.0	·	·
Cc1cc2oc(=O)cc(CNc3ccccc3F)c2cc1O	6.1	38.0*	-19.7	3.6	3.6	14.7	44.1*	68.1*
O=C1NCCCN1Cc1ccc(F)cc1Cl	3.5	-12.1	·	·	1.9	·	·	·
CCOc1ccc(N=Nc2ccc(O)c3ncccc23)cc1	6.4	-6.4	·	·	6.8	·	·	·
Cc1ccc(OCC(O)CNC(C)c2ccccc2)cc1C (centres undefined)	-16.8	12.2	-8.9	-16.3	32.1	10.3	·	·
CC(Nc1nc(-c2ccccc2)nc2ccccc12)c1ccccc1 (centres undefined)	-31.3	-25.9	-44.0	24.8	3.4	14.2	·	·
CC1CCN(C(=O)C2CCN(S(=O)(=O)c3cccc4cccnc34)CC2)CC1	-13.1	-9.4	-24.3	-11.0	5.4	12.6	·	·
COC(=O)[C@@]1(Cc2ccc(F)cc2)[C@H]2c3cc(C(=O)N4CCCC4)n(Cc4ccc(C(F)(F)F)nc4)c3C[C@H]2CN1C(=O)c1ccccc1	8.3	28.8*	-15.7	-21.7	12.6	19.4	38.9*	22.2*
C=CCC1(CC=C)CCCN1C(=O)c1cc(COc2cncc(Cl)c2)on1	24.9	38.2*	30.6	65.3*	-0.1	43.5	28.3*	51.6*
CCOc1ccccc1CN1CCN(CC2=Cc3cc(OC)ccc3OC2)CC1CCO (centres undefined)	-20.7	31.3*	-30.7	-21.6	0.6	13.3	1.4	3.4
CC(C)c1ccccc1NC(=O)Cn1c(/C=C/c2ccccc2)nc2ccccc21	·	-8.8	-23.3	-15.1	·	8.8	·	·
Cc1ccc(-c2nn(-c3ccccc3)cc2CNCc2ccccc2)cc1	31.3	23.5*	7.5	-4.9	29.9	13.3	41.1*	52.9*
Cc1cc(Oc2cccnc2)ccc1NC(=O)Cc1c[nH]c2ccccc12	7.1	·	·	·	1.2	·	·	·
SMILES	TAAR1 antag	GPR7 antagonist	OX1R antag-1	CHO parental Ca	TAAR1 agonist	OX1R antag-2	GPR7 antag cf	MCHR1 antag
COc1ccc(NC(=O)Cn2c(CCC(=O)O)ccc2-c2ccc(C)cc2)cc1	7.2	-5.7	-38.0	-18.7	7.2	11.1	·	·
CC1(CCc2ccc3c(c2)OCO3)NCCc2c1[nH]c1ccccc21 (centres undefined)	9.5	60.1*	-4.0	12.9	49.3*	6.2	39.4*	44.8*
C[C@H](O)[C@@H]1CN2CCc3ccc(-c4ccc5c(c4)OCO5)cc3[C@@H]2C[C@@H]1N(C)C(=O)c1ccco1	-11.4	·	·	·	-1.2	·	·	·
CCC(=O)NC(C)c1cc(Cl)c2ccccc2c1O (centres undefined)	21.9	·	25.1	-9.2	13.4	33.7	·	·
COCCN1Cc2cc(C(=O)OC)c3c(c2C1=O)c1cc(F)ccc1n3S(=O)(=O)c1cccc(C)c1	-29.7	·	·	·	4.7	·	·	·
CCCCOC(=O)Nc1cccc(C(C)=O)c1	-17.1	7.0	-9.3	-4.3	5.1	10.8	·	·
Fc1ccc(C2CCNCC2COc2ccc3c(c2)OCO3)cc1 (centres undefined)	-6.7	28.4*	4.4	1.6	12.5	-4.8	35.8*	28.2*
O=C(NS(=O)(=O)Oc1cccc(F)c1)OC[C@@H]1CCCN2CCCCC12 (some centres undefined)	-2.5	22.6*	-5.3	2.2	-1.6	9.8	-10.7	9.9
O=Nc1ccccn1	-24.5	·	·	·	0.7	·	·	·
Cc1oc2c(c(C)cc3oc(=O)c(CC(=O)N[C@@H](C)C(=O)O)c(C)c32)c1C	16.0	10.9	-2.3	4.2	-1.0	-4.4	·	·
CCCN(CCC)C1=CC(=[N+]2CCCC2)CC(C)(C)C1	12.5	51.9*	-14.7	-2.5	0.9	10.4	57.8*	51.1*
CSc1ccc(/C=C/C(=O)OCC(=O)N2CCN(c3ccccc3)CC2)cc1	-13.2	·	·	·	1.8	·	·	·
CCOc1ccc(S(=O)(=O)Nc2cc(OC)ccc2OC)cc1	-14.4	22.9*	-10.7	7.8	6.4	5.9	18.0	33.9*
O=C(CCC(=O)N1CCCCCC1)Nc1ccc([N+](=O)[O-])cc1	-14.8	34.2*	-0.6	-5.0	3.8	19.8	2.8	8.4
COc1ccc(N(C)S(=O)(=O)c2cccc(C(=O)NC3CCCC3)c2)cc1	-30.7	39.0*	-11.1	-1.6	3.0	9.8	43.3*	23.6*
COc1ccnc(Oc2ccc(F)cc2)c1C(=O)N/C=N/OCc1ccc(F)cc1	18.7	·	2.9	-7.3	48.9*	4.6	·	12.8
CCc1c(C)nc(SCC(N)=O)c(C#N)c1C	-8.0	-9.4	-6.9	-11.9	1.5	5.8	·	·
CCOC(=O)c1cn[nH]c1NC(=S)Nc1ccc(OC)cc1	-22.2	29.9*	-17.2	-8.8	0.2	12.0	25.8*	21.0
